Test results reported in ChEMBL document CHEMBL1141616, “Structure-activity relationships in the inhibition of monoamine oxidase B by 1-methyl-3-phenylpyrroles” (Bioorg Med Chem, 2008).
Active and inactive are the calls of the source. The rule behind the calls is not given here.

Columns and labels:
[1] = Inhibition of baboon liver mitochondrial MAOB; parameters: species or system Papio hamadryas
Bos taurus = species on record: Bos taurus; experiment: Inhibition of beef liver mitochondrial MAOB at 200 uM
Papio hamadryas = species on record: Papio hamadryas; experiment: Inhibition of baboon liver mitochondrial MAOB at 5.20 uM
Summary of the method: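 Time-dependence test: baboon liver mitochondria (0.3 mg protein/mL) were preincubated with inhibitor at 5.20 µM in 100 mM sodium phosphate, pH 7.4, for 0, 15, 30 and 60 min at 37 °C. This was then diluted to 0.15 mg protein/mL with 90 µM MMTP, giving a final inhibitor concentration of 2.60 µM. Incubated 15 min at 37 °C, stopped with perchloric acid, and MMDP⁺ was measured.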

| SMILES | Ki [1] [µM] | Activity (Bos taurus) | Activity (Papio hamadryas) |
| --- | --- | --- | --- |
| Cn1ccc(-c2ccc(Cl)cc2)c1 | 18.4 | inactive | – |
| Cc1ccc(-c2ccn(C)c2)cc1 | 22.5 | inactive | – |
| Cn1ccc(-c2ccc(F)cc2)c1 | 31 | inactive | – |
| Cn1ccc(-c2ccc(Br)cc2)c1 | 6.65 | inactive | – |
| COc1ccc(-c2ccn(C)c2)cc1 | 36.5 | inactive | – |
| Cn1ccc(-c2ccccc2)c1 | 118 | inactive | – |

Further lines, results first:

| Ki [1] [µM] | Activity (Bos taurus) | Activity (Papio hamadryas) | SMILES |
| --- | --- | --- | --- |
| 6.55 | inactive | – | Cn1ccc(-c2cccc(C(F)(F)F)c2)c1 |
| 1.3 | inactive | Active | Cn1ccc(-c2ccc(C(F)(F)F)cc2)c1 |
| 41.7 | inactive | – | COc1cccc(-c2ccn(C)c2)c1 |
| 38.9 | inactive | – | Cn1ccc(-c2cccc(F)c2)c1 |
| 20.9 | inactive | – | Cn1ccc(-c2cccc(Cl)c2)c1 |
| 56 | inactive | – | Cc1cccc(-c2ccn(C)c2)c1 |
| 14.3 | inactive | – | Cn1ccc(-c2cccc(Br)c2)c1 |
